Experimental findings from ChEMBL document CHEMBL5096186, “Design, Synthesis, and Biological Evaluation of Novel Pyrimido[4,5-b]indole Derivatives Against Gram-Negative Multidrug-Resistant Pathogens” (J Med Chem, 2021) are described below.

The target in data set [1] is hERG (KCNH2) potassium channel (Homo sapiens, UniProt Q12809). In words: Inhibition of hERG potassium channel assessed as maximum inhibition rate at 40 uM at -80 mV holding potential incubated for 120 seconds by whole cell-automated voltage clamp analysis assay relative to control. To be noted: time 120 sec. It counts as toxicity. The method, boiled down:
(§1)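 Automated whole-cell patch clamp, holding potential −80 mV. Voltage protocol applied every 20 s. Baseline set with external solution containing 0.1% DMSO and stabilised 3 min. Compound applied until steady state, at least 3 min, then washout. Maximum tested concentration 40 μM, or 3 μM for cisapride as positive control.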

For data set [2], the system named is Escherichia coli. In words: Antibacterial activity against Escherichia coli ATCC 35218 strains 15 1 to 3 assessed as reduction in bacterial growth incubated for 18 to 20 hrs by CLSI based microdilution method. Type of data set: functional. As to conditions: time 18-20 hrs. The method, boiled down: (§2)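 CLSI broth microdilution. Compounds in DMSO (levofloxacin and meropenem in water), serial twofold dilutions in broth, 64 to 0.008 μg/mL. […] Results reported as MIC ranges across strains.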

The subject of data set [3] is Pseudomonas aeruginosa. The experiment in a line: Antibacterial activity against multidrug resistant Pseudomonas aeruginosa strains 15 1 to 3 assessed as reduction in bacterial growth incubated for 18 to 20 hrs by CLSI based microdilution method. It counts as functional. As to conditions: time 18-20 hrs. In short, it runs like this: (§3)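 Broth microdilution per CLSI. Compounds dissolved in DMSO (levofloxacin and meropenem in water) as 64 μg/mL stock, then serial twofold dilutions in broth giving 64 to 0.008 μg/mL. […] Clinical isolates tested as several strains per group; racemic GP-1 served as positive control; values given as MIC ranges.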

In data set [4] the target is Voltage-gated inwardly rectifying potassium channel KCNH2 (Homo sapiens, UniProt Q12809). The experiment in a line: Inhibition of hERG potassium channel assessed as […] at -80 mV holding potential incubated for 120 seconds by whole cell-automated voltage clamp analysis assay. It counts as toxicity. In short, it runs like this:
as §1

Data set [5] relates to Escherichia coli. In words: Antibacterial activity against ESBL-producing Escherichia coli ATCC 35218 strains 15 1 to 3 assessed as reduction in bacterial growth incubated for 18 to 20 hrs by CLSI based microdilution method. Type of data set: functional. As to conditions: time 18-20 hrs. In short, it runs like this: as §2
In data set [6] the test system is Staphylococcus epidermidis. The experiment in a line: Antibacterial activity against methicillin-sensitive Staphylococcus epidermidis strains 15 1 to 4 assessed as reduction in bacterial growth incubated for 18 to 20 hrs by CLSI based microdilution method. Type of data set: functional. As to conditions: time 18-20 hrs. In short, it runs like this: as §3
Data set [7] has as its system Staphylococcus aureus. The experiment in a line: Antibacterial activity against methicillin-sensitive Staphylococcus aureus strains 15 1 to 4 assessed as reduction in bacterial growth incubated for 18 to 20 hrs by CLSI based microdilution method. As to conditions: time 18-20 hrs. Type of data set: functional. The method, boiled down: as §3
Data set [8] has as its system Staphylococcus aureus. In words: Antibacterial activity against methicillin-resistant Staphylococcus aureus strains 15 1 to 4 assessed as reduction in bacterial growth incubated for 18 to 20 hrs by CLSI based microdilution method. Type of data set: functional. As to conditions: time 18-20 hrs. The method, boiled down:
as §3

In data set [9] the test system is Pseudomonas aeruginosa. The experiment in a line: Antibacterial activity against wild type Pseudomonas aeruginosa ATCC 27853 assessed as reduction in bacterial growth incubated for 18 to 20 hrs by CLSI based microdilution method. Type of data set: functional. To be noted: time 18-20 hrs. In short, it runs like this:
as §2

Data set [10] has as its system Escherichia coli. In words: Antibacterial activity against multidrug resistant wild type Escherichia coli NCTC 13353 assessed as reduction in bacterial growth incubated for 18 to 20 hrs by CLSI based microdilution method. To be noted: time 18-20 hrs. Type of data set: functional. The method, boiled down: as §3
The test system of data set [11] is Acinetobacter baumannii. The experiment in a line: Antibacterial activity agains OXA23-producing multidrug resistant Acinetobacter baumannii assessed as reduction in bacterial growth incubated for 18 to 20 hrs by CLSI based microdilution method. It counts as functional. As to conditions: time 18-20 hrs. In short, it runs like this: as §3
The test system of data set [12] is Pseudomonas aeruginosa. The experiment in a line: Antibacterial activity against IMP4-producing multidrug resistant Pseudomonas aeruginosa assessed as reduction in bacterial growth incubated for 18 to 20 hrs by CLSI based microdilution method. It counts as functional. As to conditions: time 18-20 hrs. The method, boiled down:
as §3

Data set [13] concerns Escherichia coli. In words: Antibacterial activity against ESBL-producing multidrug resistant Escherichia coli assessed as reduction in bacterial growth incubated for 18 to 20 hrs by CLSI based microdilution method. To be noted: time 18-20 hrs. It counts as functional. The method, boiled down:
as §3

The subject of data set [14] is Klebsiella pneumoniae. In words: Antibacterial activity agains wild type Klebsiella pneumoniae ATCC BAA-2470 assessed as reduction in bacterial growth incubated for 18 to 20 hrs by CLSI based microdilution method. To be noted: time 18-20 hrs. It counts as functional. The method, boiled down:
as §3

Data set [15] relates to Klebsiella pneumoniae. The experiment in a line: Antibacterial activity against KPC2-producing multidrug resistant Klebsiella pneumoniae assessed as reduction in bacterial growth incubated for 18 to 20 hrs by CLSI based microdilution method. It counts as functional. As to conditions: time 18-20 hrs. The method, boiled down: as §3
Data set [16] deals with Klebsiella pneumoniae. In words: Antibacterial activity agains wild type Klebsiella pneumoniae ATCC BAA-1705 assessed as reduction in bacterial growth incubated for 18 to 20 hrs by CLSI based microdilution method. Type of data set: functional. As to conditions: time 18-20 hrs. In short, it runs like this:
as §2

The subject of data set [17] is Escherichia coli. In words: Antibacterial activity against multidrug resistant wild type Escherichia coli ATCC BAA-2340 assessed as reduction in bacterial growth incubated for 18 to 20 hrs by CLSI based microdilution method. To be noted: time 18-20 hrs. It counts as functional. The method, boiled down: as §3
Data set [18] deals with Acinetobacter baumannii. In words: Antibacterial activity against wild type Acinetobacter baumannii NCTC 13304 assessed as reduction in bacterial growth incubated for 18 to 20 hrs by CLSI based microdilution method. As to conditions: time 18-20 hrs. Type of data set: functional. The method, boiled down:
as §3

pIC50: −log10 of the molar value. ≈ marks a conversion by molar mass, not a printed value.

Voltage-gated inwardly rectifying potassium channel KCNH2, sequence (Q12809 whole entry): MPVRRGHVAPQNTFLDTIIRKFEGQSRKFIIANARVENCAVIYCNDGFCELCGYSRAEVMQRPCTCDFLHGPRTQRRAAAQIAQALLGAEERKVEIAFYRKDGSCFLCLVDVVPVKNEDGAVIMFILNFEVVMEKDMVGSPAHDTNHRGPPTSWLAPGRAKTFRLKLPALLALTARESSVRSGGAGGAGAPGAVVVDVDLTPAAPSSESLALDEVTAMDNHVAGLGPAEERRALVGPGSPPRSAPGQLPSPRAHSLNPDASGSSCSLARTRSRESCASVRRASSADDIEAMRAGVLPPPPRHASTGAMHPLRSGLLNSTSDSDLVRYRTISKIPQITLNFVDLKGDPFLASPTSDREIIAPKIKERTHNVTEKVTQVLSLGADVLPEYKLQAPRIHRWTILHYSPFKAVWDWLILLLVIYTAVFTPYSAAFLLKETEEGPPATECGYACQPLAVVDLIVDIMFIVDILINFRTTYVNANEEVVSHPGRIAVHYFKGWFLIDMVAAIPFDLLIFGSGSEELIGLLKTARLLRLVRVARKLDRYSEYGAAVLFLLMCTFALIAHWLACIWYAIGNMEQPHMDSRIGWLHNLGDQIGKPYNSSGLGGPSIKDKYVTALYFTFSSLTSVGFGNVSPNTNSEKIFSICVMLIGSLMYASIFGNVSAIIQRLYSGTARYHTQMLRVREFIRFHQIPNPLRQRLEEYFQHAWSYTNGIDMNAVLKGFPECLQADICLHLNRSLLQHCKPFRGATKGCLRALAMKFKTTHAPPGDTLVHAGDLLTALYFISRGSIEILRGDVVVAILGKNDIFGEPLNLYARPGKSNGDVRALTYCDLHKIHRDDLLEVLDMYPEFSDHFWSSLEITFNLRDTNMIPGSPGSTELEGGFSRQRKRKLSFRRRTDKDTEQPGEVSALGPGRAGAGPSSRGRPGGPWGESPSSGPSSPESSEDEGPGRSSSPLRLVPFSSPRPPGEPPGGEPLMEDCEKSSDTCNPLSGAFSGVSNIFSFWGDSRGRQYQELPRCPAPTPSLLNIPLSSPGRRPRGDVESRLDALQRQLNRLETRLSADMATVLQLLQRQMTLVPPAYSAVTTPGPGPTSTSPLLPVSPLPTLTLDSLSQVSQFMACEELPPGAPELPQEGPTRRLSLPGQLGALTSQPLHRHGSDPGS
hERG (KCNH2) potassium channel, sequence (Q12809 whole entry): as above

Turning to `CNc1cc(F)cc2c1[nH]c1nc(Oc3cnc(C)nc3)nc(N3CC(=C(C)CN)C3)c12`, the inhibition at 2 min, 40 µM in [1] stood at 4.8%. The MIC is 0.06 µg/mL (≈ 0.138 µM) in data set [2]; greater than 4 µg/mL in data set [3]; 2 µg/mL (≈ 4.6 µM) in data set [5]; less than 0.008 µg/mL in data set [6]; less than 0.008 µg/mL in [7]. Further, the pIC50 in data set [4] was less than 4.40.
On to `CCC(CO)=C1CN(c2nc(C(=O)Nc3cnc(C)nc3)nc3[nH]c4c(NC)cc(F)cc4c23)C1`, for which the MIC in data set [2] and in data set [5] was greater than 64 µg/mL in each case.
Take `CCC(CN)=C1CN(c2nc(Oc3cnc(C4CC4)nc3)nc3[nH]c4c(NC)cc(F)cc4c23)C1`: in data set [1], the inhibition at 2 min, 40 µM turned out to be 62%. The MIC was 0.015 µg/mL (≈ 0.0316 µM) in [2]; 0.5 µg/mL (≈ 1.05 µM) in [3]; 0.03 µg/mL (≈ 0.0632 µM) in data set [5]; less than 0.008 µg/mL in data set [6]; less than 0.008 µg/mL in data set [7]. The negative-log IC50 (pIC50) in [4] was 4.63.
For `CNc1cc(F)cc2c1[nH]c1nc(Oc3cnc(C)nc3)nc(N3CC/C(=C(\F)CN)C3)c12`, the inhibition at 2 min, 40 µM in data set [1] turned out to be 41.6%. For the same compound, the MIC in data set [2] was less than 0.06 µg/mL; in data set [3], 2 µg/mL (≈ 4.42 µM); in [5], 0.015 µg/mL (≈ 0.0332 µM); in data set [8], 0.008 µg/mL (≈ 0.0177 µM); in [6], less than 0.008 µg/mL; in [7] it was less than 0.008 µg/mL. For the same compound, the pIC50 in data set [4] was less than 4.40.
As to `CNc1cc(F)cc2c1[nH]c1nc(Oc3cnc(C)nc3)nc(N3CC(=CC(C)O)C3)c12` (configuration not stated), the MIC was 0.125 µg/mL (≈ 0.287 µM) in [2]; greater than 16 µg/mL in [3]; 0.5 µg/mL (≈ 1.15 µM) in data set [5]; less than 0.008 µg/mL in data set [6]; less than 0.008 µg/mL in [7].
As for `CCC(CN)=C1CN(c2nc(Sc3cnc(C)nc3)nc3[nH]c4c(NC)cc(F)cc4c23)C1`, the minimum inhibitory concentration (MIC) in data set [2] was 0.5 µg/mL (≈ 1.08 µM); in data set [3], greater than 16 µg/mL; in data set [5], 1 µg/mL (≈ 2.15 µM); in [8], less than 0.008 µg/mL; in data set [6], less than 0.008 µg/mL; in data set [7], 0.008 µg/mL (≈ 0.0172 µM).
On to `CNc1cc(F)cc2c1[nH]c1nc(Oc3cnc(C)nc3)nc(N3CC(=C(C)CO)C3)c12`, for which the MIC is 0.25 µg/mL (≈ 0.574 µM) in data set [2]; greater than 64 µg/mL in [3]; greater than 64 µg/mL in data set [5]; less than 0.03 µg/mL in data set [6]; less than 0.03 µg/mL in [7].
`CCC(CN)=C1CN(c2nc(S(C)(=O)=O)nc3[nH]c4c(NC)cc(F)cc4c23)C1`: the MIC in [2], in [3], in data set [5], in data set [6] and in [7] was greater than 16 µg/mL each time.
For `[2H]C([2H])([2H])Nc1cc(F)cc2c1[nH]c1nc(Oc3cnc(C)nc3)nc(N3CC(=C(C)[C@H](C)N)C3)c12`, the MIC in [9] amounted to 2 µg/mL (≈ 4.43 µM); in data set [10], 0.125 µg/mL (≈ 0.277 µM); in [11], 0.5 µg/mL (≈ 1.11 µM); in data set [12], 8 µg/mL (≈ 17.7 µM); in data set [13], 0.5 µg/mL (≈ 1.11 µM); in data set [14], 2 µg/mL (≈ 4.43 µM). Besides, the MIC worked out at 2 µg/mL (≈ 4.43 µM) in data set [15], 8 µg/mL (≈ 17.7 µM) in data set [16], 0.5 µg/mL (≈ 1.11 µM) in data set [17] and 0.5 µg/mL (≈ 1.11 µM) in data set [18].
As to `CNc1cc(F)cc2c1[nH]c1nc(Oc3cnc(C)nc3)nc(N3CC(=C(Cl)CN)C3)c12`, the inhibition at 2 min, 40 µM in [1] was 34.3%. The minimal inhibitory concentration (MIC) in [2] was 0.25 µg/mL (≈ 0.55 µM); in data set [3], 8 µg/mL (≈ 17.6 µM); in [5], 1 µg/mL (≈ 2.2 µM); in data set [6], less than 0.008 µg/mL; in data set [7] it was less than 0.008 µg/mL. Also, the pIC50 in [4] is less than 4.40.
